# Screening results (PubChem BioAssay)
# This is one part of a sample in which hits are shown more often than they occur.
# T cruzi intra: intracellular Trypanosoma cruzi inhibition | AID 651903 | activity score (inhibition), % at 5.01 µM | intracellular Trypanosoma cruzi in host cells, plate reader | 4.9% of 22,000 active; in the data active = activity score above about 55%; inconclusive = no clear call, values can overlap the other calls;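 note: parasites and compound incubated about four days before reading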
# A1 apoptosis 2: A1 inhibition read as caspase activation | MEF A1-2A-BIM cells, caspase-Glo luminescence, 3 h; percent of clofoctol response, DMSO zero | caspase activation, % (no concentration beside the values) | 24,000 tested, under 10 active; in the data active = caspase activation above about 5.9%; inconclusive = no clear call, values can overlap the other calls; inactive = below about 2.2%
#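 Material: A1-2A-BIM-expressing MEF cells. Buffer or medium: RPMI-1640 plus 10% FBS. Incubation: cells settled overnight, compound exposure 3 h at 37 °C, 5% CO2. Signal: Caspase-Glo 3/7 luminescence, 1 h at room temperature.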
# INS-1E ATP HTS: rescue of cytokine-induced death in INS-1E beta cells; INS-1E cytokine-induced death, ATP luminescence, 48 h; normalised: neutral wells 0, positive control 100; protection from cytokine-induced ATP loss, % at 10 µM; 0.1% of 20,000 active;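 active = mean replicate protection from cytokine-induced ATP loss at least 50% and at least 75% of replicates each reaching 50%; inconclusive = meets only one of the two criteria, mean or replicate share; inactive = fails both the mean and replicate share criteria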
#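 Assay system: INS-1E rat cells / Quantity: 8000 cells per well / Medium: RPMI without phenol red, 5% FBS / Probe or stimulus: three-cytokine cocktail (IFN-γ, TNF-α, IL-1β) / Dosing: one compound concentration, pin transfer / Timing: 48 h co-treatment, 10 min post-lysis read / Technique: CellTiter-Glo luminescence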
# A number is an active result; 0 = inactive; ? = inconclusive; - = no result given.
SMILES,T cruzi intra,A1 apoptosis 2,INS-1E ATP HTS
C[C@H](CO)N1C[C@H](C)[C@@H](CN(C)Cc2ccc(C(=O)Nc3ccccc3N)cc2)Oc2c(cccc2N(C)C)C1=O,0,0,0
C[C@@H]1CN([C@H](C)CO)C(=O)c2cccc(NS(=O)(=O)c3ccccc3)c2O[C@@H]1CN(C)Cc1ccc(-c2ccccc2)cc1,0,-,0
Cc1ccc(S(=O)(=O)N(C)C[C@H]2Oc3ccc(NS(=O)(=O)c4ccc(Cl)cc4)cc3C(=O)N([C@@H](C)CO)C[C@@H]2C)cc1,0,-,0
C[C@@H]1CCCCO[C@@H](CN(C)Cc2ccncc2)[C@@H](C)CN([C@H](C)CO)C(=O)c2cc(NC(=O)Nc3ccc(C(F)(F)F)cc3)ccc2O1,57.4,-,0
Cc1ccc(S(=O)(=O)N(C)C[C@@H]2Oc3ccc(NC(=O)Nc4ccc5c(c4)OCO5)cc3CC(=O)N([C@@H](C)CO)C[C@@H]2C)cc1,0,-,0
C[C@H](CO)N1C[C@H](C)[C@@H](CN(C)Cc2ccc(C(F)(F)F)cc2)Oc2ccc(NC(=O)Cc3cn(C)c4ccccc34)cc2CC1=O,-,0,-
C[C@@H]1CN([C@@H](C)CO)C(=O)Cc2cc(NS(=O)(=O)c3ccc(Cl)cc3)ccc2O[C@@H]1CN(C)Cc1ccc(C(F)(F)F)cc1,58,0,0
C[C@@H]1CN([C@@H](C)CO)C(=O)Cc2cc(NC(=O)C3CCCCC3)ccc2O[C@H]1CN(C)Cc1ccc(C(=O)O)cc1,-,0,-
C[C@H](CO)N1C[C@H](C)[C@@H](CN(C)Cc2ccc(Oc3ccccc3)cc2)Oc2c(NC(=O)c3cnccn3)cccc2C1=O,?,-,0
C[C@H]1CN([C@@H](C)CO)C(=O)c2cc(NC(=O)Nc3cccc4ccccc34)ccc2O[C@H]1CN(C)Cc1ccc(Cl)c(Cl)c1,0,0,-
C[C@@H]1CCCCO[C@H](CN(C)C(=O)C2CCCCC2)[C@@H](C)CN([C@H](C)CO)C(=O)c2cc(NC(=O)Nc3ccc(C(F)(F)F)cc3)ccc2O1,61,0,0
Cc1ccc(S(=O)(=O)N(C)C[C@@H]2Oc3ccc(NC(=O)c4ccncc4)cc3C(=O)N([C@@H](C)CO)C[C@H]2C)cc1,0,-,0
C[C@H](CO)N1C[C@H](C)[C@@H](CN(C)Cc2ccc(-c3ccccc3)cc2)Oc2ccc(NS(=O)(=O)c3cccs3)cc2CC1=O,-,0,-
C[C@H](CO)N1C[C@H](C)[C@H](CN(C)Cc2ccc3c(c2)OCO3)Oc2ccc(NC(=O)NC3CCCCC3)cc2C1=O,56.2,0,-
C[C@H](CO)N1C[C@H](C)[C@H](CN(C)Cc2cccc(C(F)(F)F)c2)Oc2ncc(C#Cc3ccccc3)cc2C1=O,84,0,-
C[C@H](CO)N1C[C@H](C)[C@H](CN(C)Cc2ccncc2)Oc2c(NS(=O)(=O)c3ccc(Cl)cc3)cccc2C1=O,0,0,0
C[C@@H]1CN([C@H](C)CO)C(=O)c2cc(NC(=O)Nc3cccc4ccccc34)ccc2O[C@@H]1CN(C)Cc1ccc2c(c1)OCO2,0,0,0
C[C@H]1CCCCO[C@@H](CN(C)C(=O)NC2CCCCC2)[C@@H](C)CN([C@@H](C)CO)C(=O)c2cc(NS(C)(=O)=O)ccc2O1,-,0,-
C[C@@H]1CN([C@H](C)CO)C(=O)c2cccc(NC(=O)c3ccncc3)c2O[C@H]1CN(C)Cc1ccccc1,80.5,-,0
C[C@@H]1CN([C@@H](C)CO)C(=O)c2cc(NC(=O)Nc3ccccc3)ccc2O[C@@H](C)CCCCO[C@H]1CN(C)Cc1ccc(Cl)c(Cl)c1,-,0,-
C[C@@H]1CN([C@H](C)CO)C(=O)c2cccc(NC(=O)C3CCCCC3)c2O[C@H]1CN(C)Cc1ccc(Oc2ccccc2)cc1,69,0,0
CC(C)NC(=O)Nc1ccc2c(c1)C(=O)N([C@H](C)CO)C[C@H](C)[C@H](CN(C)Cc1ccncc1)OCCCC[C@@H](C)O2,0,0,0
C[C@@H]1CN([C@H](C)CO)C(=O)c2cc(N(C)C)ccc2O[C@@H]1CN(C)Cc1ccc(Cl)c(Cl)c1,0,0,0
C[C@@H]1CCCCO[C@@H](CN(C)Cc2ccccc2)[C@@H](C)CN([C@H](C)CO)C(=O)c2cc(NC(=O)Nc3cccc4ccccc34)ccc2O1,56.6,0,0
C[C@H]1CN([C@@H](C)CO)C(=O)c2cc(NS(=O)(=O)c3ccc(Cl)cc3)ccc2O[C@H]1CN(C)S(=O)(=O)c1ccc(Cl)cc1,44,-,-
SMILES,T cruzi intra,A1 apoptosis 2,INS-1E ATP HTS
C[C@@H]1CN([C@H](C)CO)C(=O)c2cccc(NS(=O)(=O)c3ccccc3)c2O[C@@H]1CN(C)S(C)(=O)=O,0,-,0
C[C@H](CO)N1C[C@H](C)[C@@H](CN(C)Cc2ccc(Oc3ccccc3)cc2)Oc2c(NC(=O)C3CCCCC3)cccc2C1=O,75,-,0
COc1ccc(S(=O)(=O)Nc2cccc3c2O[C@H](CN(C)C(=O)Nc2ccc4c(c2)OCO4)[C@H](C)CN([C@@H](C)CO)C3=O)cc1,0,0,0
Cc1ccc(S(=O)(=O)Nc2ccc3c(c2)CC(=O)N([C@@H](C)CO)C[C@H](C)[C@H](CN(C)Cc2ccc(-c4ccccc4)cc2)O3)cc1,0,0,0
Cc1ccc(S(=O)(=O)N(C)C[C@@H]2Oc3c(NC(=O)CCCCCC(=O)Nc4ccccc4N)cccc3C(=O)N([C@H](C)CO)C[C@@H]2C)cc1,72.7,0,0
COc1ccc(NC(=O)N(C)C[C@@H]2Oc3ncc(-c4cc5ccccc5o4)cc3C(=O)N([C@H](C)CO)C[C@@H]2C)cc1,?,-,0
CNC[C@@H]1OCCCC[C@@H](C)Oc2ccc(NS(=O)(=O)c3ccc(C)cc3)cc2C(=O)N([C@H](C)CO)C[C@@H]1C,0,0,0
C[C@@H]1CCCCO[C@@H](CN(C)C(=O)Nc2ccc(C(F)(F)F)cc2)[C@@H](C)CN([C@H](C)CO)C(=O)c2cc(NC(=O)Nc3ccccc3)ccc2O1,64,0,0
COc1cc(Br)c(/C=N/NC(=O)c2ccc(C(=O)NO)cc2)cc1OC,-,0,-
C[C@@H]1CN([C@@H](C)CO)C(=O)c2cc(N(C)C)ccc2O[C@@H]1CN(C)Cc1ccc(Cl)c(Cl)c1,64.2,-,0
C[C@@H]1CCCCO[C@@H](CN(C)C(=O)Cc2ccccc2)[C@H](C)CN([C@@H](C)CO)C(=O)c2cc(NC(=O)CCC(F)(F)F)ccc2O1,-,0,-
Cc1ccc(S(=O)(=O)N(C)C[C@@H]2Oc3ccc(NC(=O)c4ccncc4)cc3C(=O)N([C@H](C)CO)C[C@H]2C)cc1,0,-,0
C[C@@H]1CN([C@@H](C)CO)C(=O)Cc2cc(NS(=O)(=O)c3ccccc3)ccc2O[C@@H]1CN(C)CC1CC1,0,-,0
C[C@@H]1CN([C@@H](C)CO)C(=O)c2cccc(NC(=O)c3ccncc3)c2O[C@@H]1CN(C)Cc1ccncc1,0,-,0
O=C(N1CCOCC1)[C@@]1(CCS(=O)(=O)c2ccccc2)COC(c2ccc(OCCCO)cc2)=N1,-,0,-
C[C@@H]1CN([C@H](C)CO)C(=O)Cc2cc(NC(=O)c3ccncc3)ccc2O[C@@H]1CN(C)CC1CCCCC1,0,0,0
C[C@H]1CN([C@@H](C)CO)C(=O)Cc2cc(NS(=O)(=O)c3ccc(F)cc3)ccc2O[C@@H]1CN(C)Cc1ccc(C(F)(F)F)cc1,61,-,0
